Screening results as filed in PubChem BioAssay.
A selection: hits, their analogues and other compounds. The true share with any hit is near 1.1%.
CAL PDZ FP-1 – untagged CAL PDZ binding inhibitors, primary screen, biochemical, fluorescence polarization, HTS; Golgi-associated PDZ and coiled-coil motif-containing protein (Homo sapiens), Q9HD26; 0.92% of 300,000 active; purified CAL PDZ, TMR-peptide fluorescence polarization, 1 h; AID 602252, 2012; inhibition, % at 24.9 µM;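 active = mean inhibition of at least 30% with at least half of replicates also reaching 30%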;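 note: 0% = DMSO neutral control and 100% = excess unlabeled competitor peptide PRC23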
Cneo AK release – Cryptococcus neoformans cell lysis inducers, primary screen, AK release luminescence, single concentration; C. neoformans lysis, adenylate kinase release luminescence, 4 h; normalised: neutral wells 0, clomiphene wells 100; lysis activity, % at 15 µM; 0.2% of 360,000 active; AID 651654, 2012;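 active = mean lysis activity across replicates of at least 80%, whatever share of replicates individually reach that level; inactive = mean lysis activity below 80%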
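Test system: log-phase Cryptococcus neoformans yeast cells; Quantity: yeast cell density of 5 × 10^6 cells/mL; Buffer or medium: YPD; Doses: single compound concentration per well; Timing: 4 h at 37 °C static, read 1 h later; Measured by: AK luminescence; Read-out basis: lysis from increased AK signal; Control set: Clomiphene as positive control.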
CAL PDZ FP-2 – CAL PDZ peptide-binding inhibitors, primary screen, biochemical, fluorescence polarization, Cer-tagged CAL PDZ, HTS | purified CAL PDZ, TMR-peptide fluorescence polarization, 1 h | inhibition, % at 20 µM | 0.02% of 330,000 active;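 active = highest replicate inhibition of at least 40%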;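 note: plate controls were DMSO neutral control wells for no effect and unlabeled competitor peptide control wells for full effect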
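material = purified tagged CAL PDZ domain construct (CerCALP) | buffer or medium = sodium phosphate/NaCl buffer pH 7.4 with TCEP, IgG, Thesit | reagent = TMR-labelled reporter peptide T*-PRC34 bound in PDZ groove | incubation = 1 h room-temperature incubation prior to read | measured by = fluorescence polarization (mP) | evaluation = percent inhibition from loss of millipolarization | control set = unlabelled peptide and DMSO controls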
PglD inh – C. jejuni PglD acetyltransferase inhibitors, primary screen, biochemical, DTNB colorimetric, single point | UDP-N-acetylbacillosamine N-acetyltransferase PglD (Campylobacter jejuni) | purified PglD enzyme, DTNB colorimetric CoA detection | inhibition, % at 12.5 µM | 0.098% of 360,000 active | AID 602405, 2012; in the data active = inhibition above about 16%, passing the limit was not always enough
miR-122 sensor – miR-122 Renilla sensor signal increase in Huh7, primary screen, miR-122 inhibitor project, cell-based, single point, plate reader; Huh7 miR-122 Renilla luciferase sensor, 48 h; neutral wells = 0, positive control = 100; activation (reporter increase), % at 12.5 µM; 0.3% of 340,000 active; AID 602342, 2012;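 active = mean replicate activation score at least 90 and every replicate individually at or above 90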;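 note: higher luciferase means less miR-122 activity so hits act as miR-122 inhibitors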
Active calls of the source: *; [ ] = another dose, or the depositor's remark.

How did CCOC(=O)CC(=O)Nc1nnc(C(C)C)s1 do in these assays?
CAL PDZ FP-1: 38*; Cneo AK release: 7; CAL PDZ FP-2: -1; PglD inh: -2; miR-122 sensor: -9

What do the screens show for `COc1cccc(C#Cc2cnc3c(c2)C(=O)N([C@@H](C)CO)C[C@@H](C)[C@H](CN(C)C(=O)C2CCOCC2)O3)c1`?
Cneo AK release: 31; PglD inh: -1; miR-122 sensor: 5[16.7 µM]

How did CCCCc1c(O)nc(SCC(=O)N2CCCCC2)n(-c2ccccc2C)c1=O do in these assays?
CAL PDZ FP-1: 54*; CAL PDZ FP-2: -1; miR-122 sensor: -5

What do the screens show for `O=C1Nc2ccc(S(=O)(=O)NCC3CCCO3)c3cccc1c23` (stereo unspecified)?
CAL PDZ FP-1: -2; CAL PDZ FP-2: -2

How did COC(=O)N/N=C/c1cn(Cc2ccccc2F)c2ccccc12 do in these assays?
CAL PDZ FP-1: 1; Cneo AK release: 0; CAL PDZ FP-2: 0; PglD inh: -2; miR-122 sensor: 19

How did COC(=O)c1ccc(CSc2nnc3nc(C)cc(C)n23)cc1 do in these assays?
CAL PDZ FP-1: 33*; CAL PDZ FP-2: -1

How did COc1ccc(S(=O)(=O)Nc2ccc3c(c2)C(=O)N([C@@H](C)CO)C[C@@H](C)[C@@H](CN(C)C(=O)Nc2ccc(C(F)(F)F)cc2)OCCCC[C@@H](C)O3)cc1 do in these assays?
Cneo AK release: -3; PglD inh: -1; miR-122 sensor: -11[16.7 µM]

How did CN(C)S(=O)(=O)N1CCN(S(=O)(=O)c2ccccc2)CC1 do in these assays?
CAL PDZ FP-1: 59*; Cneo AK release: 2; CAL PDZ FP-2: 0; PglD inh: -5; miR-122 sensor: -4

How did CCOC(=O)Nc1sc(C)nc1-c1ccccc1 do in these assays?
CAL PDZ FP-1: -4; Cneo AK release: 1; CAL PDZ FP-2: -2; PglD inh: 3

What do the screens show for `C[C@H](CO)N1C[C@H](C)[C@H](CN(C)Cc2ccc(Oc3ccccc3)cc2)Oc2ccc(NC(=O)Nc3ccc4c(c3)OCO4)cc2C1=O`?
Cneo AK release: 5; PglD inh: 3; miR-122 sensor: -6[16.7 µM]

Results for C[C@@H]1CN([C@H](C)CO)C(=O)c2cc(NC(=O)Nc3cccc4ccccc34)ccc2O[C@H]1CN(C)C(=O)Nc1ccc(C(F)(F)F)cc1 ?
Cneo AK release: 103*; PglD inh: 4; miR-122 sensor: 2[16.7 µM]

What do the screens show for `O=C(C[C@H]1C[C@H]2c3cc(NS(=O)(=O)c4ccc(F)cc4)ccc3O[C@H]2[C@@H](CO)O1)NCc1ccc(Cl)cc1`?
Cneo AK release: -3; PglD inh: -1; miR-122 sensor: 8[16.7 µM]

Results for COc1ccc(Cl)cc1N/C(N)=N/c1nc(CSc2ccc(C)cc2)cc(=O)[nH]1 ?
CAL PDZ FP-2: -2; miR-122 sensor: -6

How did CCOC(=O)C1CCN(c2ccc(-c3cccs3)nn2)CC1 do in these assays?
CAL PDZ FP-1: 93*; Cneo AK release: -9; PglD inh: -6

How did CN(C)CCCN1C(=O)c2cccc3cccc(c23)C1=O do in these assays?
CAL PDZ FP-1: 0; Cneo AK release: -3; CAL PDZ FP-2: 0; PglD inh: -1

Results for COc1ccccc1NC(=O)N[C@H]1CC[C@@H](CCn2cc(-c3ccccc3OC)nn2)O[C@@H]1CO ?
Cneo AK release: 99*; PglD inh: -2

How did CCn1c(=O)cc(SCC(=O)N2CCOCC2)c2ccccc21 do in these assays?
Cneo AK release: -1; CAL PDZ FP-2: 0; PglD inh: -3; miR-122 sensor: -1

What do the screens show for `O=C(NCCN1CCOCC1)c1cccc(S(=O)(=O)Nc2cc(Cl)ccc2Cl)c1`?
CAL PDZ FP-1: -2; Cneo AK release: -3; CAL PDZ FP-2: -1; PglD inh: -1; miR-122 sensor: -5

What do the screens show for `Cc1ccc(S(=O)(=O)Nc2ccc3c(c2)CC(=O)N([C@H](C)CO)C[C@@H](C)[C@@H](CN(C)C(=O)NC(C)C)O3)cc1`?
Cneo AK release: -1; PglD inh: 7; miR-122 sensor: 2[16.7 µM]

Results for Cc1cc(/C=C(\C#N)C(=O)O)c(C)n1-c1ccc(Br)cc1 ?
CAL PDZ FP-1: active; Cneo AK release: -4; CAL PDZ FP-2: -2; PglD inh: 7; miR-122 sensor: -2

Results for CO[C@H]1CN(C)C(=O)c2cc(NC(=O)C3CC3)ccc2OC[C@@H](C)N(Cc2ccncc2)C[C@@H]1C ?
Cneo AK release: 47; PglD inh: -1; miR-122 sensor: 2[16.7 µM]

How did COc1cccc(CNC(=O)CCCSc2ccccc2)c1 do in these assays?
CAL PDZ FP-1: -3; Cneo AK release: 4; CAL PDZ FP-2: -2; PglD inh: 3; miR-122 sensor: 3

How did CO[C@H]1CN(C)C(=O)c2cc(NS(=O)(=O)c3ccc(C)cc3)ccc2OC[C@@H](C)N(Cc2nccs2)C[C@H]1C do in these assays?
Cneo AK release: -66; PglD inh: 1

Results for CNC(=O)C[C@@H]1CC[C@H]2[C@@H](COc3ccc(NC(=O)c4cnccn4)cc3C(=O)N2C)O1 ?
Cneo AK release: -3; PglD inh: 1; miR-122 sensor: 29[16.7 µM]

What do the screens show for `O=C(CN1c2ccccc2Sc2ccccc21)NNC(=O)Nc1cccc(Cl)c1`?
CAL PDZ FP-1: -2; Cneo AK release: -2; CAL PDZ FP-2: 0; PglD inh: 4; miR-122 sensor: 113*

Results for Cc1cccc(NS(=O)(=O)c2cccc(C(=O)N3CCCCCCC3)c2)c1 ?
CAL PDZ FP-1: 2; Cneo AK release: 0; CAL PDZ FP-2: -3; PglD inh: 1; miR-122 sensor: 163*

What do the screens show for `C[C@@H]1CN([C@@H](C)CO)S(=O)(=O)c2ccc(C3=CCCCC3)cc2O[C@@H]1CN(C)C(=O)c1ccncc1`?
Cneo AK release: 1; PglD inh: 1; miR-122 sensor: -18[16.7 µM]

What do the screens show for `COc1ccc(NS(=O)(=O)c2cc(C)ccc2C)cc1`?
Cneo AK release: 1; CAL PDZ FP-2: -1; PglD inh: 3; miR-122 sensor: 539*

Results for Cc1cc(C)c(S(=O)(=O)NCCc2ccncc2)c(C)c1 ?
CAL PDZ FP-1: -3; Cneo AK release: -1; CAL PDZ FP-2: -1; PglD inh: -3; miR-122 sensor: 0

What do the screens show for `Cc1ccc(-c2n[nH]c(=S)c3ccccc23)cc1S(=O)(=O)NCC1CCCO1` (stereo unspecified)?
CAL PDZ FP-1: 39*; Cneo AK release: 0; CAL PDZ FP-2: -4; PglD inh: 2; miR-122 sensor: 51

Results for COc1ccc(NC(=O)Nc2ccc3c(c2)C(=O)N([C@H](C)CO)C[C@@H](C)[C@@H](CN(C)C(=O)CCC(F)(F)F)OCCCC[C@H](C)O3)cc1 ?
Cneo AK release: 95*; PglD inh: 0; miR-122 sensor: 36[16.7 µM]

How did O=C(C[C@@H]1C=C[C@@H](NC(=O)c2cccc(F)c2)[C@H](CO)O1)NCc1ccccc1 do in these assays?
Cneo AK release: 36; PglD inh: 3; miR-122 sensor: -7[16.7 µM]
